# Measurements from BindingDB's records for doi:10.1016/j.bmc.2018.07.042 (Human Biomolecular Research Institute, 2018).
# Molecular target: T1, Cellular tumor antigen p53 (Homo sapiens, UniProt P04637)
# Experiment: Activation of p53 in human MCF7 cell lysates assessed as increase in total p53 protein level by Western blot analysis
# T1 sequence (P04637 whole entry): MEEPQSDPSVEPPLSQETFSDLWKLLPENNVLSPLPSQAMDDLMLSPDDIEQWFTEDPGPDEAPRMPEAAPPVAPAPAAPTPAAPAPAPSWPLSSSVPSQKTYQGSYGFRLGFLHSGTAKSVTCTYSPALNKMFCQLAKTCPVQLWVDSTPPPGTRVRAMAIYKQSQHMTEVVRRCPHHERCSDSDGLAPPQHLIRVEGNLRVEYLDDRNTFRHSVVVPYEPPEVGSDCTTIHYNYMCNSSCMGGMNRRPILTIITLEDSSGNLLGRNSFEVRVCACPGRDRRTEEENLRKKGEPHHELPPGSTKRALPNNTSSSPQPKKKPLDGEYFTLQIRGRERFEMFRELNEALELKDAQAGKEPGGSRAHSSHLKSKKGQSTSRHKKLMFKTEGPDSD
row,EC50 [nM],Compound
1,18,CN1CCN(S(=O)(=O)c2ccc(N3CCCC3=O)cc2)c2ccccc21

# Molecular target: T1, Cellular tumor antigen p53
# Experiment: Induction of p53 transcriptional activity (unknown origin) expressed in HEK293 cells coexpressing TK-driven Rluc after 20 to 22 hrs by luciferase reporter gene assay
# In short: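 Transient transfection of HEK-293 cells with a p53-Luc vector (13x p53-binding consensus response element) plus TK-driven Renilla luciferase for normalization. Protocol was as for the Wnt reporter, but final serum was 2.5%. Cells were treated or given DMSO for 20-22 h in triplicate. Firefly/Renilla signal relative to DMSO was fit by nonlinear regression for […].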
row,EC50 [nM],Compound
1,> 5000,O=S(=O)(c1ccc(-n2cncn2)cc1)N1CCCc2ccccc21
2,12,O=C1CCCN1c1ccc(S(=O)(=O)N2CCCc3ccccc32)cc1
3,152,CC(C)(C)c1ccc2c(c1)CCCN2S(=O)(=O)c1ccc(N2CCCC2=O)cc1
4,74,CN1CCN(S(=O)(=O)c2ccc(N3CCC=N3)cc2)c2ccccc21

# The remaining lines, values behind:
row,Compound,EC50 [nM]
1,COc1ccc2c(c1)N(C)CCN2S(=O)(=O)c1ccc(N2CCCC2=O)cc1,4
2,CN1CCN(S(=O)(=O)c2ccc(N3CCCC3=O)cc2)c2ccccc21,2
3,Cc1ccc2c(c1)CCCN2S(=O)(=O)c1ccc(N2CCCC2=O)cc1,4
4,CCCN(c1ccccc1)S(=O)(=O)c1ccc(N2CCCC2=O)cc1,158
5,CN1CCN(S(=O)(=O)c2ccc(N3CCCC3)cc2)c2ccccc21,65
6,COc1ccc2c(c1)CCCN2S(=O)(=O)c1ccc(N2CCCC2=O)cc1,9
